The full list was thinned out, with hits kept by preference.
GASC1 inh – inhibitors of human demethylase GASC-1 KDM4C; GST-KDM4C 2-372, H3K9me3 peptide, LANCE TR-FRET; hit rate 0.15% among 96,000; AID 720574; inhibition, % at 12.5 µM; Q9H3R0;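 active = mean replicate inhibition above about 25%, with at least 55% of replicates also reaching it, limit read from the data, passing the limit was not always enough; inconclusive = only one of those two conditions met; inactive = neither condition met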
Target sequence (Q9H3R0 2-372 limits assumed): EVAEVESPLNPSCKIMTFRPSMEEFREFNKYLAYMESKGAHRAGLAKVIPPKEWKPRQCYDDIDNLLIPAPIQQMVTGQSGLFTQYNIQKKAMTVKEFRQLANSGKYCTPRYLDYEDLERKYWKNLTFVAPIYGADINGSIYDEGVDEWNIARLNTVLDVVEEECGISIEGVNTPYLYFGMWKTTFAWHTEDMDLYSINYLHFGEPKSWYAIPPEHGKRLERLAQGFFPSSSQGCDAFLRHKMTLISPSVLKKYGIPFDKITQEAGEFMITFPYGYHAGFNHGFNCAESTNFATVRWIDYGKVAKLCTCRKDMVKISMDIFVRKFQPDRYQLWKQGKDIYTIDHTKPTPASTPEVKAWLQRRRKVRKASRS
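System: N-terminal GST-fused human GASC-1 (KDM4C) fragment, residues 2-372 / Amount: 10 nM GST-KDM4C in enzyme reaction / Also added: H3K9me3 peptide with Fe(II)/2OG / Times: 30 min demethylation and 1 h detection at room temperature / Signal: LANCE TR-FRET / Read-out basis: Fall in 671/618 emission ratio as inhibition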
IDH1 mut inh – blocks human IDH1 R132H reductase activity; AID 624101; hit rate 0.18% among 70,000; diaphorase/resazurin fluorescence, 60 min; inhibition, % at 10 µM; in the data active = inhibition above about 34%; inconclusive = no clear call, values can overlap the other calls; inactive = below about 11%
Each line names hits and unclear results; the compound was inactive in the other large screens.

Cc1ccc(C(=O)Nc2sc3c(c2C#N)CCCC3)cc1S(=O)(=O)N1CCOCC1	none (no result: GASC1 inh)
CCNC(=O)[C@@H]1[C@@H](CO)[C@@H]2Cn3c(ccc(-c4cccnc4)c3=O)[C@@H]2N1Cc1ccccc1	none (no result: IDH1 mut inh)
Cc1sc2nc(SCc3n[nH]c(=S)n3-c3ccccc3)[nH]c(=O)c2c1C	none (no result: GASC1 inh)
COCC(=O)N(C)C[C@H]1Oc2ncc(C#CC3(O)CCCC3)cc2C(=O)N([C@@H](C)CO)C[C@H]1C	GASC1 inh 30.9
CC(C)CC#Cc1ccc([C@H]2[C@@H](CO)N3CCCCN(S(=O)(=O)c4ccc(F)cc4)C[C@H]23)cc1	GASC1 inh 26.1 (no result: IDH1 mut inh)
COC(=O)c1ccccc1NC(=O)COc1cc(C)ccc1C(C)C	none (no result: GASC1 inh)
O=C(NCC(F)(F)F)[C@@H]1[C@@H](CO)[C@@H]2Cn3c(ccc(-c4cccnc4)c3=O)[C@@H]2N1Cc1ccncc1	GASC1 inh 37.6 (no result: IDH1 mut inh)
C[C@@H]1CN([C@@H](C)CO)C(=O)c2c(c3ccccc3n2C)-c2ccccc2CO[C@@H]1CN(C)Cc1ccncc1	IDH1 mut inh 47.4
COc1ccc(C#Cc2ccc3c(c2)[C@]2(C(=O)N3)[C@H](C(=O)O)[C@H]3C(=O)O[C@H](c4ccccc4)[C@H](c4ccccc4)N3[C@@H]2c2ccc(O)cc2)cc1	none (no result: GASC1 inh)
CO[C@@H]1CN(C)C(=O)c2ccc(NC(=O)NC(C)C)cc2OC[C@H](C)N(C(=O)CC2CC2)C[C@@H]1C	GASC1 inh 51.2
C[C@@H]1CN([C@@H](C)CO)S(=O)(=O)c2ccc(C3=CCCCC3)cc2O[C@@H]1CN(C)Cc1cccnc1	IDH1 mut inh 38.4
C[C@@H]1CN([C@@H](C)CO)S(=O)(=O)c2ccc(C3=CCCCC3)cc2O[C@@H]1CN(C)C(=O)Cc1ccncc1	none (no result: IDH1 mut inh)
Cc1ccc(S(=O)(=O)N(C)C[C@H]2Oc3cc(-c4cccc(F)c4)ccc3S(=O)(=O)N([C@@H](C)CO)C[C@@H]2C)cc1	GASC1 inh 45.1, IDH1 mut inh 86.8
COc1ccc(NC(=O)CSc2nc3sc(C)c(C)c3c(=O)n2-c2ccccc2)c([N+](=O)[O-])c1	none (no result: GASC1 inh)
CCCN1[C@H](C(=O)N[C@@H](C)c2ccccc2)[C@@H](CO)[C@@H]2Cn3c(cccc3=O)[C@@H]21	GASC1 inh 38.3 (no result: IDH1 mut inh)
C[C@H]1CN([C@@H](C)CO)C(=O)c2cc(Br)cnc2O[C@@H]1CN(C)C(=O)NC1CCCCC1	none (no result: IDH1 mut inh)
COCC(=O)N(C)C[C@H]1Oc2ncc(C#Cc3cccnc3)cc2C(=O)N([C@@H](C)CO)C[C@@H]1C	none
COc1ccc(OC)c(NC(=O)Cn2cnc3sc(C)c(-c4ccccc4)c3c2=O)c1	none (no result: GASC1 inh)
CC(=O)N(C)C[C@H]1Oc2ncc(-c3ccc(C#N)cc3)cc2C(=O)N([C@H](C)CO)C[C@@H]1C	GASC1 inh 32.0
CC(=O)N(C)C[C@@H]1Oc2ncc(-c3ccc(C#N)cc3)cc2C(=O)N([C@H](C)CO)C[C@H]1C	none
COc1ccc(NC(=O)COc2ccc(C)c(C)c2)cc1NC(=O)c1ccco1	none (no result: GASC1 inh)
COCC(=O)N(C)C[C@@H]1Oc2ncc(C#Cc3cccnc3)cc2C(=O)N([C@@H](C)CO)C[C@H]1C	GASC1 inh 37.4
CCCNC(=O)Nc1ccc2c(c1)OC[C@H](C)N(C(=O)C1CCOCC1)C[C@H](C)[C@H](OC)CN(C)C2=O	GASC1 inh 35.1
CO[C@@H]1CN(C)C(=O)c2cc(NC(=O)c3ccccc3)ccc2OC[C@H](C)N(C(C)=O)C[C@H]1C	none
CCn1c(SCC(=O)Nc2ccccc2-c2ccccc2)nnc1-c1cccs1	none (no result: GASC1 inh)
CN(C)CC#Cc1ccc([C@@H]2[C@@H](CO)N3CCCCN(S(=O)(=O)c4ccccc4)C[C@@H]23)cc1	GASC1 inh 32.0 (no result: IDH1 mut inh)
CCCc1cc(=O)[nH]c(SCC(=O)Nc2ccccc2C)n1	none (no result: GASC1 inh)
CCCNC(=O)Nc1ccc2c(c1)OC[C@@H](C)N(C(=O)C1CCOCC1)C[C@H](C)[C@@H](OC)CN(C)C2=O	none
COCC(=O)N(C)C[C@@H]1Oc2ncc(C#CC3(O)CCCC3)cc2C(=O)N([C@H](C)CO)C[C@@H]1C	none
Cc1cc(NC(=O)CN(c2c(C)cccc2C)S(C)(=O)=O)ccc1Br	none (no result: GASC1 inh)
O=C(CSc1nc2sc3c(c2c(=O)n1Cc1ccco1)CCC3)c1cc(Cl)sc1Cl	none (no result: GASC1 inh)
C[C@@H]1CN([C@H](C)CO)S(=O)(=O)c2ccc(C3=CCCCC3)cc2O[C@@H]1CN(C)Cc1cccnc1	none (no result: IDH1 mut inh)
C[C@@H]1CN([C@@H](C)CO)C(=O)c2c(c3ccccc3n2C)-c2ccccc2CO[C@@H]1CN(C)Cc1ccc(O)cc1	none (no result: IDH1 mut inh)
C[C@@H]1CN([C@H](C)CO)S(=O)(=O)c2ccc(-c3cccc(F)c3)cc2O[C@@H]1CN(C)S(=O)(=O)c1ccc(F)cc1	none (no result: IDH1 mut inh)
CCn1c(SCC(=O)Nc2ccc(F)c(Cl)c2)nnc1-c1ccncc1	none (no result: GASC1 inh)
CN(C)CC#Cc1ccc([C@@H]2[C@H](CO)N3CCCCN(S(=O)(=O)c4ccccc4)C[C@@H]23)cc1	none (no result: IDH1 mut inh)
COc1ccc(NC(=O)N(C)C[C@@H]2Oc3cc(-c4ccncc4)ccc3S(=O)(=O)N([C@@H](C)CO)C[C@@H]2C)cc1	none
C[C@@H]1CN([C@H](C)CO)C(=O)c2cc(C#Cc3ccncc3)cnc2O[C@@H]1CN(C)C(=O)c1ccccc1F	IDH1 mut inh 36.2
CCOc1ccc(N2C(=O)/C(=C/c3ccc(F)cc3)N=C2SC(CC)C(=O)N2CCOCC2)cc1 (stereo unspecified)	none (no result: GASC1 inh)
COc1ccc(-c2ccc3c(c2)O[C@H](CN(C)C(=O)c2ccccc2F)[C@H](C)CN([C@H](C)CO)S3(=O)=O)cc1	GASC1 inh 45.4, IDH1 mut inh inconclusive
C[C@H](CO)N1C[C@H](C)[C@@H](CN(C)C(=O)c2ccccc2F)Oc2ncc(C#Cc3ccncc3)cc2C1=O	none
COC(=O)c1ccc(NC(=O)CSc2nc(-c3cccs3)cc(=O)[nH]2)cc1	none (no result: GASC1 inh)
COc1ccc(-c2ccc3c(c2)O[C@H](CN(C)C(=O)c2ccccc2F)[C@H](C)CN([C@@H](C)CO)S3(=O)=O)cc1	none
C[C@H](CO)N1C[C@H](C)[C@H](CN(C)C(=O)NC2CCCCC2)Oc2ncc(Br)cc2C1=O	IDH1 mut inh 35.2
CCCCN1C(=O)NC(C(F)(F)F)(C(F)(F)F)C2=C1CC(C)(C)CC2=O	none (no result: GASC1 inh)
COc1ccc(NC(=O)N(C)C[C@@H]2Oc3cc(-c4ccncc4)ccc3S(=O)(=O)N([C@H](C)CO)C[C@@H]2C)cc1	GASC1 inh 36.9, IDH1 mut inh 71.3
CCCN1[C@@H]2c3cccc(=O)n3C[C@@H]2[C@@H](CO)[C@@H]1C(=O)N[C@@H](C)c1ccccc1	none (no result: IDH1 mut inh)
CO[C@H]1CN(C)C(=O)c2cc(NC(=O)c3ccccc3)ccc2OC[C@@H](C)N(C(C)=O)C[C@@H]1C	IDH1 mut inh 87.5 (no result: GASC1 inh)
CS(=O)(=O)N(CC(=O)NC1CC2CCC1C2)c1ccc(Cl)c(C(F)(F)F)c1 (stereo unspecified)	none (no result: GASC1 inh)
CCC(Sc1nnc(-c2ccccc2)n1-c1ccccc1)C(=O)Nc1ccc(Cl)cc1 (stereo unspecified)	none (no result: GASC1 inh)
CO[C@H]1CN(C)C(=O)c2ccc(NC(=O)NC(C)C)cc2OC[C@H](C)N(C(=O)CC2CC2)C[C@@H]1C	none (no result: IDH1 mut inh)
COc1ccc(-c2cnc3c(c2)C(=O)N([C@H](C)CO)C[C@H](C)[C@@H](CN(C)C(=O)Cc2ccncc2)O3)cc1	none
COc1ccc(-c2cnc3c(c2)C(=O)N([C@@H](C)CO)C[C@H](C)[C@@H](CN(C)C(=O)Cc2ccncc2)O3)cc1	IDH1 mut inh 40.6
CC(C)CC#Cc1ccc([C@@H]2[C@@H](CO)N3CCCCN(S(=O)(=O)c4ccc(F)cc4)C[C@H]23)cc1	none (no result: IDH1 mut inh)

Compound activity deposited in PubChem BioAssay by Broad Institute.
